# Bioassay records: PubChem BioAssay, several laboratories
# Hits are enriched below; roughly 2.3% of the tested compounds scored in any of these assays.
# CRFBP-R2 block – blocks CRF-induced signaling of the CRF-BP/CRF-R2 complex; HEK293 CRF-R2/CRF-BP, CRF-induced calcium fluorescence; inhibition, % at 11.8 µM; 350,000 compounds, 0.59% hits; AID 588475;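 active = inhibition of the ligand-induced calcium signal above about 50% at the single tested concentration, limit read from the data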
# Rpn11 block – Rpn11 (human) deubiquitinase inhibition; 360,000 compounds, 0.59% hits; calls only at 20 µM; AID 588493; O00487; human 26S proteasome, Ub4-pepOG fluorescence polarization; 20S core pre-blocked with epoxomicin;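 active = inhibition at 20 µM, scaled to each plate's controls, above about 33%, limit read from the data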
# Target sequence (O00487 whole entry, looked up): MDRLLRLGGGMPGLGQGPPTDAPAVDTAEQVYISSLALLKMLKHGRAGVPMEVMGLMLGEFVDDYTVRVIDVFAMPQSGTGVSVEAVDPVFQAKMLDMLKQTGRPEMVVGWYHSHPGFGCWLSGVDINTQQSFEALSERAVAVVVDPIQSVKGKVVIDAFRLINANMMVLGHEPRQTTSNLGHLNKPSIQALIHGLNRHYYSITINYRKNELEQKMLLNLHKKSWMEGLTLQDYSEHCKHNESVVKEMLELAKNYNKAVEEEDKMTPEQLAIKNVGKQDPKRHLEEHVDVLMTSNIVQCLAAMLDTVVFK
# HNF4A DNA FP – change in binding of human HNF4 alpha to DNA. HNF4a-FITC DNA binding, fluorescence polarization, 1 h. 360,000 compounds, 0.3% hits. activity change, % at 10 µM. P41235. AID 1224865; in the data active = activity change above about 30%, passing the limit was not always enough
# CSN inh – inhibitors of human CSN-mediated cullin deneddylation; Q92905; Purified CSN, SCF-Nedd8-OG deneddylation, fluorescence polarization; inhibition, % at 12.5 µM; 360,000 compounds, 0.38% hits; AID 651999;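 active = pattern-corrected inhibition above about 35%, with an unprinted fluorescence ratio check between 0.5 and 1.5, limit read from the data, passing the limit was not always enough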;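 note: 0% = enzyme with substrate and 100% = substrate without enzyme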
# Target sequence (Q92905 whole entry, looked up, one chain of several): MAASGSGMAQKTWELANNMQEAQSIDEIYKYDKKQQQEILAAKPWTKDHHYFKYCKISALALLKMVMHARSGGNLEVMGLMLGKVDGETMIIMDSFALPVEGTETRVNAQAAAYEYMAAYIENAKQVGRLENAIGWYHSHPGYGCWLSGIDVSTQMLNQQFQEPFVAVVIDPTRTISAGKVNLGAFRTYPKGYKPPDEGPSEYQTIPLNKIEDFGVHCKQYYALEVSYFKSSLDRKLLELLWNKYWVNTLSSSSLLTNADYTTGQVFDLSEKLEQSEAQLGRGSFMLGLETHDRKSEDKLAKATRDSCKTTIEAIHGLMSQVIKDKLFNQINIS
#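 Schedule: reaction 90 min, room temperature / Assay system: HEK293T-derived human Csn5 enzyme / Input: Csn5 at 0.24 nM final / Measure: inhibition of Csn5 cleavage, % / Control set: substrate-only high control, full reaction low control / Technique: fluorescence polarization of the substrate / Buffer or medium: Tris/NaCl/DTT buffer, pH 7.5 / Reagent: SCFSkp2-Nedd8OG substrate at 10 nM final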
# CRFR2-BP ag – CRF-BP/CRF-R2 complex agonism | 350,000 compounds, 0.46% hits | HEK293 CRF-R2/CRF-BP, calcium dye fluorescence (FLIPR); percent of saturating CRF peptide response | activation, % at 13.2 µM;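 active = activation of at least 50%, plus an integration ratio under a set limit after plate pattern correction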;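 note: plate controls were neutral control wells without compound for no effect and CRF at EC100 for full effect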
# TPT1 inh – inhibitors of Candida albicans tRNA 2'-phosphotransferase TPT1 | recombinant caTPT1, FP RNA substrate dephosphorylation | inhibition, % at 5 µM | 300,000 compounds, 0.81% hits | AID 1962;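 active = inhibition above the mean of all tested compounds plus 3 SD, set per screening campaign, cut at about 24% in these data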;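 note: plate controls were DMSO alone for no effect and ferristatin control at 100 nM for full effect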
# caTPT1 confirm – TPT1 (C. albicans) inhibition, confirmation; AID 2149; shares compounds with TPT1 inh; inhibition, % at 5 µM; 2,400 compounds, 74% hits; recombinant caTPT1, fluorescence polarization, RNase T1 coupled;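 active = inhibition above the primary screen limit, the mean inhibition of all tested compounds plus 3 SD, cut at about 25% in these data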
# RNase T1 counter – RNase T1 inhibition in TPT1 counter-screen; 2,400 compounds, 83% hits; inhibition, % at 5 µM; RNase T1 cleavage, fluorescence polarization, 1536-well; shares compounds with TPT1 inh;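 active = inhibition above the solvent-only control well mean plus 3 SD, limit set per screening run, cut at about 23% in these data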;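 note: plate controls were DMSO wells with enzyme for no effect and wells without RNase T1 for full effect; inhibitors block cleavage so intact labeled substrate keeps polarization high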
# The depositor's hits bear a star; i = inactive; . = no result shown.
SMILES,CRFBP-R2 block,Rpn11 block,HNF4A DNA FP,CSN inh,CRFR2-BP ag,TPT1 inh,caTPT1 confirm,RNase T1 counter
CC(/C=C/c1ccc(N(C)C)cc1)=N\N=C(/N)SC1CC(=O)N(c2ccc(C(=O)O)cc2)C1=O (stereo unspecified),-4,.,40*,13,4,26*,28*,43*
CCn1c(O)c(/C=N/N=C/c2ccc(OC)cc2)c2cc(C3=NNC(=O)CC3)ccc21,-32,.,95*,89*,27,47*,74*,86*
CCCc1cc(-n2ccnc2)n2c(nc3ccccc32)c1C#N,-14,.,59*,31,13,118*,102*,104*
CCOC(=O)c1sc(N)c(C#N)c1COC(=O)CNC(=O)c1ccccc1,-8,.,74*,41*,1,79*,92*,100*
N#C/C(=C/c1ccc(N2CCOCC2)o1)c1ccc(Cl)cc1,0,.,138,8,1,163*,165*,155*
[2H]c1c([2H])c([2H])c(-c2nc(N3CCCCCC3)sc2C(=O)c2ccccc2)c([2H])c1[2H],20,i,4,2,5,-1,.,.
COc1cc(C)ccc1Oc1nc(-c2ccccc2O)nc2ccccc12,-3,i,-2,-3,10,-3,.,.
N#C/C(=C/c1ccc(OC(=O)c2ccc(Br)s2)cc1)c1nc2ccccc2[nH]1,-2,i,-9,23,4,.,.,.
O=C(CNC(=O)c1ccncc1)N/N=C/c1cccc([N+](=O)[O-])c1,-2,i,0,2,0,14,.,.
CCOC(=O)c1nn(-c2ccc(Cl)cc2Cl)c(=N)c(C#N)c1C,.,.,.,.,.,95*,81*,87*
CS(=O)(=O)c1ccc2nc(NC(=O)Nc3ccc(Cl)cc3)sc2c1,18,i,6,5,-1,-1,.,.
COc1ccc(C2CC(c3c(O)cc(C)oc3=O)=NCCS2)c(OC)c1 (stereo unspecified),-5,i,5,7,5,42*,5,12
CC(=O)Nc1ccc2c(c1)nc1n2CCOC1,17,i,1,-7,0,6,.,.
CCn1cc(C(=O)NCCCOC(C)C)c(=O)c2cc(S(=O)(=O)N3CCCC3)ccc21,-4,i,1,5,8,2,.,.
O=C(CCl)N1c2ccccc2SCC1c1ccccc1 (stereo unspecified),0,i,0,0,-1,-1,.,.
Cc1ccc(C(=O)N/C(=C\c2ccco2)C(=O)N2CC(C)OC(C)C2)cc1C (stereo unspecified),-3,i,0,8,1,.,.,.
Cc1ccc(N2C(=O)C3C(C(=O)c4ccccc4)=NN(c4ccccc4)C3C2=O)cc1 (stereo unspecified),-86,i,6,4,90*,29*,37*,51*
COCCCn1c(N)c(-c2nc3ccccc3n2C)c2nc3ccccc3nc21,-180,i,18,12,92*,46*,46*,59*
Cc1ccc(N(Cc2ccccc2)C(=O)c2cc(S(=O)(=O)N3CCOCC3)ccc2Cl)cc1,19,i,5,-2,4,1,.,.
CCNc1ccccc(C(=O)/C=C/c2ccc3c(c2)OCO3)c1=O,-22,i,3,13,2,26*,15,19
Cc1nnc(-c2cccc(Br)c2)c2cn(-c3cccc(Br)c3)nc12,29,.,125,-24,-1,47*,79*,84*
O=[N+]([O-])c1ccc(-c2nc(-c3cccs3)c(-c3cccs3)[nH]2)cc1,-39,.,32,28,33,63*,60*,77*
CCOC(=O)c1c(NC(=S)Nc2ccccc2)sc2c1CCN(CC)C2,-26,.,44*,31,9,99*,86*,95*
O=C1/C(=C/Nc2ccc3c(c2)OCO3)CCc2ccccc21,-13,i,49*,13,2,83*,57*,74*
CC(C(=O)O)N1C(=O)/C(=C/c2cccn2C)SC1=S (stereo unspecified),21,.,85*,48*,6,96*,105*,118*
SMILES,CRFBP-R2 block,Rpn11 block,HNF4A DNA FP,CSN inh,CRFR2-BP ag,TPT1 inh,caTPT1 confirm,RNase T1 counter
O=C(C1=NN(c2ccccc2)C2C(=O)N(c3ccccc3)C(=O)C12)c1ccccc1 (stereo unspecified),-79,i,-10,7,68*,28*,32*,45*
O=C(CN1CCN(c2ccccc2F)CC1)NCc1ccccc1,23,i,2,5,1,-3,.,.
CCN1CCN(Cc2ccc(NC(=O)c3cc(NC(=O)c4cnn(-c5ccccc5)c4N)cc(OC)c3)cc2C(F)(F)F)CC1,9,i,1,6,7,1,.,.
O=C(Cn1nnc(-c2cccc(C(F)(F)F)c2)n1)N1CCCCCC1,6,i,3,3,-1,5,.,.
COc1cc(/C=C2/C(=O)NN(c3cccc(Cl)c3)C2=O)cc(OC)c1O,-38,.,-1,28,18,124*,151*,150*
Oc1ccccc1C=NCCN=Cc1ccccc1O,16,i,0,-2,-2,1,.,.
O=C1/C(=C/c2ccc(N3CCCC3)cc2)NC(=S)N1C1CC1,-192,.,169,134,176*,162*,169*,153*
c1ccc(-c2ccc(-c3ccccn3)s2)nc1,-3,i,0,3,0,4,.,.
COc1ccc(CN2CCN(Cc3cc(=O)oc4cc(C)ccc34)CC2)c(OC)c1OC,-7,i,1,0,0,26*,10,13
C=CC(C)N1C(=O)S/C(=C\c2ccc(N3CCOCC3)cc2C)C1=O (stereo unspecified),-35,i,17,7,3,32*,57*,64*
COC(=O)/C=C/c1ccc2c(c1)OCO2,1,i,0,-9,-2,5,.,.
Cc1ccc2c(-c3csc(N)n3)c[nH]c2c1,.,.,.,.,.,26*,15,27*
COc1ccc(-c2nc(/C=C3\C(C)=Nc4ccccc43)c(O)o2)cc1,-20,.,24,4,23,95*,106*,112*
COc1ccc(CN=Cc2[nH]c3ccc(Br)c(Cl)c3c2O)cc1,-39,.,64,11,16,88*,136*,131*
CCc1ccc(/C(C)=N\Nc2ccc([N+](=O)[O-])cc2)cc1,-24,i,25,15,0,81*,56*,71*
O=C(Nc1ccc2oc(-c3ccncc3)nc2c1)c1ccco1,4,i,1,8,5,3,.,.
O=C(CSc1nc(Nc2ccccc2)nc(N2CCOCC2)n1)N1CCCC1,2,i,-1,5,-3,1,.,.
CCC(C)Oc1ccc(/C=C/c2[nH]c(=O)[nH]c(=O)c2[N+](=O)[O-])cc1OC (stereo unspecified),-4,i,-3,6,-1,5,.,.
